Laboratory results from publication PMC3632105 (Nucleic Acids Research, 2013).
“And” between values parts separate entries of the source, which are not always exact repeats. Identical values can stand only once.

Legend:
[1] = Sedimentation coefficient of the free proteins; format: physicochemical; conditions: low salt buffer: 5 mM potassium phosphate, pH 7.4, 5 mM NaCl, 8% (w/v) glycerol, 0.5 mM DTT; 20°C, 50 000 rpm
In short: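 Sedimentation velocity in double-sector cells, recording 280 nm absorbance versus radial position. Samples were full-length DnaG, DnaG-N (residues 1–433), DnaG-C (434–581) and E. coli SSB. Concentrations came from 280 nm extinction coefficients. Data were evaluated as c(s) distributions in SEDFIT.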

DnaG-C [2] = assay: Isothermal titration calorimetry of DnaG-C with SSB-Carb peptide; format: binding, Escherichia coli; conditions: for binding (association) constant KA by ITC: model of n identical independent sites
DnaG-C [3] = assay: NMR titration; format: binding, Escherichia coli; conditions: 300 µM 15N-DnaG-C titrated with SSB-Carb, 295 K, 600 MHz
In short: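 15N-DnaG-C in 5 mM potassium phosphate pH 7.4, 5 mM NaCl, 2 mM DTT, 10% D2O. Peptide was added from a 30 mM DMSO stock to final 0, 0.1, 0.3, 0.6 and 1 mM. SOFAST-HMQC spectra used 16 scans. Shift = sqrt[Δδ(1H)² + (Δδ(15N)/10)²], comparing no peptide with 1 mM.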

SSB = conditions: low salt conditions; cited from earlier work
[4] = 150 mM NaCl, 5 mM potassium phosphate, pH 7.4, 8% (w/v) glycerol, 25°C, SSB-Carb on DnaG-C

## EcoSSB: Escherichia coli single-stranded DNA-binding protein; concentrations given in tetramers
[1]
  sedimentation coefficient, free protein: 3.9 S

## DnaG: full-length E. coli DnaG primase
[1]
  sedimentation coefficient, free protein: 3.4 S

## WMDFDDDIPF [SSB-Carb]
DnaG-C [2]; 5 mM NaCl, 5 mM potassium phosphate, pH 7.4, 8% (w/v) glycerol, 25°C, 1.04 mM SSB-Carb titrated into 46 µM DnaG-C
  binding (association) constant KA by ITC: 240000 M⁻¹
DnaG-C [2]; 5 mM NaCl, 5 mM potassium phosphate, pH 7.4, 8% (w/v) glycerol, 25°C, SSB-Carb on DnaG-C
  binding enthalpy ΔH by ITC: -52.0 kJ/mol
DnaG-C [2]; 150 mM NaCl, 5 mM potassium phosphate, pH 7.4, 8% (w/v) glycerol, 25°C, 1.08 mM SSB-Carb titrated into 46 µM DnaG-C
  binding (association) constant KA by ITC: 74000 M⁻¹ and ~70000 M⁻¹
DnaG-C [2]; [4]
  binding enthalpy ΔH by ITC: -41.3 kJ/mol
  binding stoichiometry n by ITC: 0.89
DnaG-C [2]; from 5 to 150 mM NaCl, DnaG-C/SSB-Carb interaction, ITC
  change of affinity on increase of salt concentration: decreases the affinity only by a factor of about three
DnaG-C [3]
  chemical shift change of W522 side chain of DnaG-C (in words): not only the chemical shifts of tryptophan 522 backbone change upon addition of SSB-Carb peptide but also those of the side chain
DnaG-C [3]; listed as peptide
  chemical shift change of W522 side chain of DnaG-C (in words): strong changes in chemical shift on peptide binding

## χ: χ subunit of DNA polymerase III
SSB
  increase in SSB-binding affinity in presence of ssDNA: 20 fold

B1: DnaG-C: amino acid residues 434–581 of DnaG, C-terminal helicase-binding domain (protein, UniProt P0ABS5 434-581, looked up, fragment)
chain: AAESGVSRPVPQLKRTTMRILIGLLVQNPELATLVPPLENLDENKLPGLGLFRELVNTCLSQPGLTTGQLLEHYRGTNNAATLEKLSMWDDIADKNIAEQTFTDSLNHMFDSLLELRQEELIARERTHGLSNEERLELWTLNQELAKK
modifications: helicase-binding domain
[1]
  sedimentation coefficient, free protein: 1.4 S

B2: DnaG-N: amino acid residues 1–433 of DnaG (protein, UniProt P0ABS5 1-433, looked up, fragment)
chain: MAGRIPRVFINDLLARTDIVDLIDARVKLKKQGKNFHACCPFHNEKTPSFTVNGEKQFYHCFGCGAHGNAIDFLMNYDKLEFVETVEELAAMHNLEVPFEAGSGPSQIERHQRQTLYQLMDGLNTFYQQSLQQPVATSARQYLEKRGLSHEVIARFAIGFAPPGWDNVLKRFGGNPENRQSLIDAGMLVTNDQGRSYDRFRERVMFPIRDKRGRVIGFGGRVLGNDTPKYLNSPETDIFHKGRQLYGLYEAQQDNAEPNRLLVVEGYMDVVALAQYGINYAVASLGTSTTADHIQLLFRATNNVICCYDGDRAGRDAAWRALETALPYMTDGRQLRFMFLPDGEDPDTLVRKEGKEAFEARMEQAMPLSAFLFNSLMPQVDLSTPDGRARLSTLALPLISQVPGETLRIYLRQELGNKLGILDDSQLERLMPK
[1]
  sedimentation coefficient, free protein: 2.9 S
